Test results: paper PMC8251533 (Clinical Pharmacology in Drug Development, 2021)

Columns and labels:
[1] = Semaglutide plasma pharmacokinetics after a single dose of oral semaglutide; format: in vivo, human
Method in brief: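 Same crossover, dosing and fasting. Plasma was drawn predose and 0.5–24 h and analysed by LC-MS/MS (LLOQ 0.73 nmol/L). Trapezoidal AUC0-24h was used; log-transformed mixed models (volume, period fixed; subject random) allowed left-censoring. For correlation, log PK was modelled against log time to complete tablet erosion, assessed by gamma scintigraphy of ¹¹¹In-labelled tablets. 2^β gave the fold change per doubling. All-below-LLOQ profiles were imputed from 0.5×LLOQ.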

[2] = SNAC plasma pharmacokinetics after a single dose of oral semaglutide; format: in vivo, human; conditions: for Median tmax,SNAC: plasma, LC-MS/MS
Method in brief: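 Two-period randomized crossover in 26 fasting healthy men. Each received one 10 mg tablet (coformulated with 300 mg absorption enhancer), upright, between 8 and 11 am, with 50 or 240 mL water. Fasting continued ≥4 h, with 200 mL water at 2 h. Plasma was drawn predose and 10 min–6 h and assayed by protein precipitation LC-MS/MS. Trapezoidal AUC0-6h used actual times. AUC and Cmax were log-transformed; mixed model had volume and period fixed, subject random.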

[3] = linear mixed model, log-transformed
[4] = single oral semaglutide tablet with 300 mg SNAC, fasting healthy men

Structure (SMILES): CC[C@H](C)[C@H](NC(=O)[C@H](Cc1ccccc1)NC(=O)[C@H](CCC(=O)O)NC(=O)[C@H](CCCCNC(=O)COCCOCCNC(=O)COCCOCCNC(=O)CC[C@H](NC(=O)CCCCCCCCCCCCCCCCC(=O)O)C(=O)O)NC(=O)[C@H](C)NC(=O)[C@H](C)NC(=O)[C@H](CCC(N)=O)NC(=O)CNC(=O)[C@H](CCC(=O)O)NC(=O)[C@H](CC(C)C)NC(=O)[C@H](Cc1ccc(O)cc1)NC(=O)[C@H](CO)NC(=O)[C@H](CO)NC(=O)[C@@H](NC(=O)[C@H](CC(=O)O)NC(=O)[C@H](CO)NC(=O)[C@@H](NC(=O)[C@H](Cc1ccccc1)NC(=O)[C@@H](NC(=O)CNC(=O)[C@H](CCC(=O)O)NC(=O)C(C)(C)NC(=O)[C@@H](N)Cc1cnc[nH]1)[C@@H](C)O)[C@@H](C)O)C(C)C)C(=O)N[C@@H](C)C(=O)N[C@@H](Cc1c[nH]c2ccccc12)C(=O)N[C@@H](CC(C)C)C(=O)N[C@H](C(=O)N[C@@H](CCCNC(=N)N)C(=O)NCC(=O)N[C@@H](CCCNC(=N)N)C(=O)NCC(=O)O)C(C)C [semaglutide]
- 2^β, estimated fold change in AUC0-24h,semaglutide if time to CTE is doubled [1, 3]: approximately 2
- 2^β, estimated fold change in Cmax,semaglutide if time to CTE is doubled [1, 3]: approximately 2
- 2^β, estimated fold change in tmax,semaglutide if time to CTE is doubled [1, 3]: ~1.5
- AUC0-24h,semaglutide, higher with 50 versus 240 mL water ([1]; single 10 mg oral semaglutide): approximately 70%
- Cmax,semaglutide, higher with 50 versus 240 mL water ([1]; single 10 mg oral semaglutide): approximately 70%

Structure (SMILES): O=C([O-])CCCCCCCNC(=O)c1ccccc1O.[Na+] [SNAC, sodium N‐(8‐[2‐hydroxybenzoyl]amino) caprylate]
- Median tmax,SNAC ([2]; 50 mL water): 18 min
- Median tmax,SNAC ([2]; 240 mL water): 18 min
- AUC0-6h,SNAC, lower with 50 versus 240 mL water [2, 4]: 19%
- Cmax,SNAC, lower with 50 versus 240 mL water [2, 4]: 38%
